Compound activity from PubChem BioAssay.
Hits are enriched below; roughly 0.6% of the tested compounds scored in any of these assays.
GSK3B inh: human GSK3beta kinase inhibitors, primary screen, biochemical, cell-free homogeneous, HTS. Glycogen synthase kinase-3 beta (Homo sapiens), P49841. GST-GSK3beta kinase, ADP-Glo luminescence, 60 min; stronger effect = lower value. activity score (negative = inhibition), % at 10 µM. hit rate 0.038% among 300,000. AID 2097, 2009;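 active = more than half of replicate wells score below -50%, meaning over 50% inhibition versus plate controls; inconclusive = some replicates but at most half score below -50%; inactive = no replicate scores below -50%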
Target sequence (P49841 whole entry, looked up): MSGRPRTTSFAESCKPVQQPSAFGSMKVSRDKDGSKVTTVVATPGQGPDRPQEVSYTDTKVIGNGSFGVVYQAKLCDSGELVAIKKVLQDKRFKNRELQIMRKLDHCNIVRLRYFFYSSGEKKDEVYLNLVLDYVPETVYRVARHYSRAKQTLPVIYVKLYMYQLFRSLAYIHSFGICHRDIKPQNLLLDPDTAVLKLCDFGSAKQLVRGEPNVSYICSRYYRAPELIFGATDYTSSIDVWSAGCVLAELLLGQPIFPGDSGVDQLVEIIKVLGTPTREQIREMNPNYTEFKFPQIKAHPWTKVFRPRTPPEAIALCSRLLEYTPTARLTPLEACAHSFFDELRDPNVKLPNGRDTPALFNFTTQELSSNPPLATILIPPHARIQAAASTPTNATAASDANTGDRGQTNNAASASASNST
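Assay system: GST-tagged human GSK3beta kinase, cell-free; Input: 1.6 ng GSK3beta; Medium: Tris/MgCl2 kinase buffer; Timing: 60 min enzyme reaction, room temperature; Signal: ADP-Glo luminescence quantifying ADP generated by kinase; Evaluation: score relative to plate controls; Benchmarks: DMSO neutral wells and GW8510 at 20 µM as positive.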
PolyA inh: polyadenylation inhibitors in yeast reporter cells, primary screen, luminescence, S. cerevisiae. S. cerevisiae SKY197-pL101 polyadenylation reporter, beta-gal luminescence; efflux-impaired pdr1/pdr3 knockout yeast; score 100 = 6 SD above DMSO. activity score, % at 12 µM. hit rate 0.02% among 300,000. AID 1875, 2009;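 active = lowest replicate activity score at least 50, where 100 means six control SD above control mean; inconclusive = lowest score under 50 but half or more replicates reach 50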;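 also: yeast exposed to compound for 9 h at 30 °C; higher score means more reporter readthrough which indicates perturbed polyadenylation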
STK33 inh: inhibitors of purified STK33 kinase, primary screen, biochemical, ADP-Glo luminescence, homogeneous, cell-free; Serine/threonine-protein kinase 33 (Homo sapiens), Q9BYT3; AID 2661, 2010; hit rate 0.073% among 320,000; MBP phosphorylation; inhibition, % at 10 µM;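 active = inhibition at or above 25%, using the most active replicate where run in duplicate; inactive = inhibition below 25%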
GSK3 alpha inh: blockers of GSK3A enzyme activity – biochemical, luminescence, cell-free homogeneous, HTS, primary screen | Glycogen synthase kinase-3 alpha (Homo sapiens), P49840 | GSK-3 alpha kinase, ADP-Glo luminescence, 60 min | inhibition, % at 10 µM | hit rate 0.1% among 320,000 | AID 2650, 2010;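 active = more than half of replicates show inhibition above 20%; inconclusive = some but at most half of replicates above 20% inhibition; inactive = no replicate shows inhibition above 20%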;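 also: GST-tagged GSK-3 alpha with peptide substrate and 25 µM ATP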
Efflux pump mplx: inhibitors of Candida efflux pumps in yeast, primary screen, S. cerevisiae, Nile Red, multiplex; S. cerevisiae Candida pump triplex; inhibition, % at 10 µM; hit rate 0.44% among 330,000; AID 485275, 2010;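 active = plate passing quality check with inhibition over a set limit, or well fluorescence over plate mean plus 4 SD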;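 also: Nile Red retained in pooled yeast measured as flow cytometry median fluorescence; higher means more Nile Red kept so more efflux inhibition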
Hits are given with their value.

For Cc1ccc(C2C3=C(CC(C)(C)CC3=O)Nc3n[nH]c(C)c32)cc1 (stereo not drawn) the results were GSK3B inh -60.0, PolyA inh inactive, STK33 inh inactive, GSK3 alpha inh 77.3 and Efflux pump mplx inactive.
Nc1c2c(nc3ccc(Br)cc13)N(C1CCCCC1)CC2 was read as GSK3B inh inactive, PolyA inh inactive, STK33 inh inactive, GSK3 alpha inh inactive and Efflux pump mplx 2.4.
`O=C1NC(=O)/C(=C/c2ccc(O)cc2)S1` gave GSK3B inh inactive, PolyA inh inactive, STK33 inh 33, GSK3 alpha inh inactive and Efflux pump mplx inactive.
For CC(=O)N1CCc2c(sc(NC(=O)CN3C(=O)CCC3=O)c2C(N)=O)C1 the results were GSK3B inh -79, PolyA inh inactive, STK33 inh inactive, GSK3 alpha inh 93 and Efflux pump mplx inactive.
`COC(=O)c1ccccc1S(=O)(=O)N(Cc1cc2ccc(OC)cc2[nH]c1=O)CC1CCCO1` (stereo not drawn) gave GSK3B inh inactive, PolyA inh inactive, STK33 inh inactive, GSK3 alpha inh inactive and Efflux pump mplx inactive.
COc1cc(OC)cc(C(=O)NNC(=O)c2ccccn2)c1 was read as GSK3B inh inactive, PolyA inh inactive, STK33 inh inactive, GSK3 alpha inh inactive and Efflux pump mplx inactive.
`S=C(Nc1cccnc1)Nc1cccc2cnccc12` gave GSK3B inh inactive, PolyA inh inactive, STK33 inh 27, GSK3 alpha inh 59 and Efflux pump mplx inactive.
Screening NNC(=O)Cn1c(SCc2ccccc2)nc2ccccc21 returned GSK3B inh inactive, PolyA inh inactive, STK33 inh inactive, GSK3 alpha inh inactive and Efflux pump mplx inactive.
`CCCC(=O)Nc1ccc(C(=O)NNC(=S)NC(=O)c2cccs2)cc1` gave GSK3B inh inactive, PolyA inh inactive, STK33 inh inactive, GSK3 alpha inh inactive and Efflux pump mplx inactive.
For CCC1(C)NC(=O)N(CC(=O)Nc2sc3c(c2C(N)=O)CCC3)C1=O (stereo not drawn) the results were GSK3B inh inactive, PolyA inh inactive, STK33 inh inactive, GSK3 alpha inh 58 and Efflux pump mplx inactive.
Screening Oc1ccccc1-c1nc(NCCN2CCOCC2)c2ccccc2n1 returned GSK3B inh inactive, PolyA inh inactive, STK33 inh 60, GSK3 alpha inh inactive and Efflux pump mplx inactive.
Screening CC(C)Cc1nn2c(=O)cc(COc3ccc(NC(=O)c4ccco4)cc3)nc2s1 returned GSK3B inh inactive, PolyA inh inactive, STK33 inh inactive, GSK3 alpha inh inactive and Efflux pump mplx inactive.
COc1ccc(/C=N/n2c(-c3ccccc3)n[nH]c2=S)cc1 was read as GSK3B inh inactive, PolyA inh inactive, STK33 inh inactive, GSK3 alpha inh inactive and Efflux pump mplx inactive.
For Nc1nc(NCCO)nc(N2CCCCCC2)c1[N+](=O)[O-] the results were GSK3B inh inactive, PolyA inh inactive, STK33 inh inactive, GSK3 alpha inh 54 and Efflux pump mplx inactive.
For O=C(COc1cccc2cccnc12)N/N=C/c1ccc(O)cc1 the results were GSK3B inh inactive, PolyA inh inactive, STK33 inh inactive, GSK3 alpha inh 55.8 and Efflux pump mplx inactive.
`CCCn1c(NC(=O)c2cccc(S(=O)(=O)N3CCCC3)c2)nc2ccccc21` gave GSK3B inh inactive, PolyA inh inactive, STK33 inh 44, GSK3 alpha inh inactive and Efflux pump mplx inactive.
For CC(=O)Nc1cc(C(F)(F)F)ccc1OCCOc1ccccc1 the results were GSK3B inh inactive, PolyA inh inactive, STK33 inh inactive, GSK3 alpha inh inactive and Efflux pump mplx inactive.
For CCOC(=O)C1CCCN(C(=S)Nc2ccc(C)cc2C)C1 (stereo not drawn) the results were GSK3B inh inactive, PolyA inh inactive, STK33 inh inactive, GSK3 alpha inh inactive and Efflux pump mplx inactive.
`C=CC(=O)Nc1ccc(Nc2nc(NC3CCC(N(C)C)CC3)nc3c2ncn3C(C)C)cc1` (stereo not drawn) gave STK33 inh 81, GSK3 alpha inh inactive and Efflux pump mplx inactive.
For O=Cc1c(N2CCC3(CC2)OCCO3)nc2ccccn2c1=O the results were GSK3B inh inactive, PolyA inh inactive, STK33 inh inactive, GSK3 alpha inh inactive and Efflux pump mplx inactive.
